Laboratory results reported in ChEMBL document CHEMBL4627290, “Synthesis and biological evaluation of chepraecoxin A derivatives as α-glucosidase inhibitors” (Bioorg Med Chem Lett, 2020).
pIC50, pKi: −log10 of the molar value.

Assays:
[1] = Inhibition of alpha-glucosidase (unknown origin) at 500 uM relative to control; conditions: Homo sapiens
How it was run: (§1)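 Single-point screen at 500 μM inhibitor, with acarbose as positive control. Derivatives exceeding 50% inhibition were taken on to a dose-response series at several concentrations to derive IC50. Values are mean ± SD, n = 3.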

[2] = Inhibition of alpha-glucosidase (unknown origin); design: species or system Homo sapiens; how it was run: as §1
[3] = Potency index, ratio of chepraecoxinA IC50 to test compound IC50 for inhibition of alpha-glucosidase (unknown origin); conditions: Homo sapiens
[4] = Non-competitve inhibition of alpha-glucosidase (unknown origin) by Dixon-plot analysis; design: species or system Homo sapiens
How it was run: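 Kinetic study run at varied substrate concentrations. Inhibition type was assigned from a Lineweaver-Burk plot (Vm and Km compared), and the inhibition constant Ki was read from a Dixon plot.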

| inhibition [1] [%] | pIC50 [2] | Ratio IC50 [3] | pKi [4] | Compound |
| --- | --- | --- | --- | --- |
| 98 | 4.32 | – | – | CCCC(=O)O[C@H]1CC[C@@](C)(C(=O)O)[C@H]2CC[C@@]34C[C@H](CC[C@H]3[C@]12C)[C@@H](C)C4 |
| 98.4 | 3.83 | 2 | – | CC(=O)O[C@H]1CC[C@@](C)(C(=O)O)[C@H]2CC[C@@]34C[C@H](CC[C@H]3[C@]12C)[C@@H](C)C4 |
| 93 | 4.15 | – | – | C[C@H]1C[C@@]23CC[C@H]4[C@@](C)([C@@H](OC(=O)c5cccnc5)CC[C@@]4(C)C(=O)O)[C@@H]2CC[C@H]1C3 |
| 95.5 | 4.64 | – | – | CCCCCCCC(=O)O[C@H]1CC[C@@](C)(C(=O)O)[C@H]2CC[C@@]34C[C@H](CC[C@H]3[C@]12C)[C@@H](C)C4 |
| 17.8 | – | – | – | C[C@H]1C[C@@]23CC[C@H]4[C@@](C)([C@@H](OC(=O)CCC(=O)O)CC[C@@]4(C)C(=O)O)[C@@H]2CC[C@H]1C3 |
| – | 4.79 | 17 | 4.71 | C[C@H]1C[C@@]23CC[C@H]4[C@@](C)([C@@H](OC(=O)C5CCCCC5)CC[C@@]4(C)C(=O)O)[C@@H]2CC[C@H]1C3 |
| – | 4.34 | – | – | C[C@H]1C[C@@]23CC[C@H]4[C@@](C)([C@@H](OC(=O)c5ccccc5)CC[C@@]4(C)C(=O)O)[C@@H]2CC[C@H]1C3 |
| 91.8 | 4.77 | 17 | – | CCCCC/C=C/C(=O)O[C@H]1CC[C@@](C)(C(=O)O)[C@H]2CC[C@@]34C[C@H](CC[C@H]3[C@]12C)[C@@H](C)C4 |
| 11.4 | – | – | – | COC(=O)[C@]1(C)CC[C@H](OC(C)=O)[C@@]2(C)[C@@H]3CC[C@H]4C[C@@]3(CC[C@@H]21)C[C@@H]4C |
| 17.3 | – | – | – | C[C@H]1C[C@@]23CC[C@H]4[C@](C)([C@@H]2CC[C@H]1C3)[C@@H](O)CC[C@@]4(C)C(=O)O |
| – | 4.77 | 17 | – | C[C@H]1C[C@@]23CC[C@H]4[C@@](C)([C@@H](OC(=O)/C=C/c5ccccc5)CC[C@@]4(C)C(=O)O)[C@@H]2CC[C@H]1C3 |

Further lines, the compound ahead of its results:

| Compound | inhibition [1] [%] | pIC50 [2] | Ratio IC50 [3] | pKi [4] |
| --- | --- | --- | --- | --- |
| C[C@H]1O[C@H](O[C@H]2[C@H](O)[C@@H](O)[C@@H](O[C@H]3[C@H](O)[C@@H](O)C(O)O[C@@H]3CO)O[C@@H]2CO)[C@H](O)[C@@H](O)[C@@H]1N[C@H]1C=C(CO)[C@@H](O)[C@H](O)[C@H]1O (stereo not given in full) [ACARBOSE] | 79.8 | 3.89 | – | – |
| CC(=O)O[C@H]1CC[C@@](C)(C(=O)O)[C@H]2CC[C@@]34C[C@H](CC[C@H]3[C@]12C)[C@@](O)(CO)C4 | 7.5 | – | – | – |
| CC(=O)O[C@H]1CC[C@@](C)(C(=O)O)[C@H]2CC[C@@]34C[C@H](CC[C@H]3[C@]12C)[C@@]1(CO1)C4 | 9.6 | – | – | – |
| CCCCCCCCCCCCCCCCCC(=O)O[C@H]1CC[C@@](C)(C(=O)O)[C@H]2CC[C@@]34C[C@H](CC[C@H]3[C@]12C)[C@@H](C)C4 | 94.2 | 4.49 | – | – |
| C=C1C[C@@]23CC[C@H]4[C@](C)([C@@H]2CC[C@H]1C3)[C@@H](O)CC[C@@]4(C)C(=O)O | 52 | 3.27 | – | – |
| CC(=O)O[C@H]1CC[C@@](C)(C(=O)O)[C@H]2CC[C@]34CC(=O)[C@@H](CC[C@H]3[C@]12C)C4 | 78.8 | 3.58 | – | – |
| C=C1C[C@@]23CC[C@H]4[C@@](C)([C@@H](OC(C)=O)CC[C@@]4(C)C(=O)OC)[C@@H]2CC[C@H]1C3 | 45.4 | – | – | – |
| C=C1C[C@@]23CC[C@H]4[C@@](C)([C@@H](OC(C)=O)CC[C@@]4(C)C(=O)O)[C@@H]2CC[C@H]1C3 | 95 | 3.56 | – | – |
| C=C1C[C@@]23CC[C@H]4[C@@](C)(C(=O)CC[C@@]4(C)C(=O)O)[C@@H]2CC[C@H]1C3 | 19.4 | – | – | – |
| C=C1C(=O)[C@@]23CC[C@H]4[C@@](C)([C@@H](OC(C)=O)CC[C@@]4(C)C(=O)O)[C@@H]2CC[C@H]1C3 | 18.6 | – | – | – |
| C=C1C[C@@]23CC[C@H]4[C@@](C)(/C(=N/O)CC[C@@]4(C)C(=O)O)[C@@H]2CC[C@H]1C3 | 77.2 | 3.48 | – | – |
| C[C@H]1C[C@@]23CC[C@H]4[C@@](C)(C(=O)CC[C@@]4(C)C(=O)O)[C@@H]2CC[C@H]1C3 | 13.2 | – | – | – |
| C=C1[C@H]2CC[C@@H]3[C@@](CC[C@H]4[C@@]3(C)[C@@H](OC(C)=O)CC[C@@]4(C)C(=O)O)(C2)[C@H]1O | 22.1 | – | – | – |
